Laboratory results: ChEMBL document CHEMBL2203269, “Target-Activated Prodrugs (TAPs) for the Autoregulated Inhibition of MMP12” (ACS Med Chem Lett, 2012)
Residues, ends and D or L forms follow the SMILES beside them. *: point of attachment. Benzenesulfonyl(4-Ph) = O=S(=O)(c1ccc(-c2ccccc2)cc1)*; Benzenesulfonyl(4-OMe) = COc1ccc(S(=O)(=O)*)cc1

Tests used:
[1] = molecular target: Macrophage metalloelastase (Homo sapiens, UniProt P39900); test: Inhibition of human MMP12 by FRET reporter assay
In short: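 Recombinant human MMP12 activity was read with the fluorogenic FRET reporter substrate LaRee5. Inhibition constants were reported as IC50.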

[2] = Half life in TCN buffer at pH 7.5; assay type: physicochemical
In short: (§1)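 Compounds incubated without enzyme in TCN buffer, pH 7.5, at 37 °C. Spontaneous hydrolysis of the N-acylated sulfonamide was followed by HPLC over time, and half-lives (h) were derived from the traces.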

[3] = Stability of compound in fetal calf serum; assay type: ADME; conditions: cattle
[4] = Stability of compound in heat inactivated fetal calf serum; assay type: ADME; conditions: cattle
[5] = Drug metabolism in TCN buffer assessed as hydrolysis at pH 7.5; assay type: physicochemical; in short: as §1

Sequence of Macrophage metalloelastase (P39900 whole entry): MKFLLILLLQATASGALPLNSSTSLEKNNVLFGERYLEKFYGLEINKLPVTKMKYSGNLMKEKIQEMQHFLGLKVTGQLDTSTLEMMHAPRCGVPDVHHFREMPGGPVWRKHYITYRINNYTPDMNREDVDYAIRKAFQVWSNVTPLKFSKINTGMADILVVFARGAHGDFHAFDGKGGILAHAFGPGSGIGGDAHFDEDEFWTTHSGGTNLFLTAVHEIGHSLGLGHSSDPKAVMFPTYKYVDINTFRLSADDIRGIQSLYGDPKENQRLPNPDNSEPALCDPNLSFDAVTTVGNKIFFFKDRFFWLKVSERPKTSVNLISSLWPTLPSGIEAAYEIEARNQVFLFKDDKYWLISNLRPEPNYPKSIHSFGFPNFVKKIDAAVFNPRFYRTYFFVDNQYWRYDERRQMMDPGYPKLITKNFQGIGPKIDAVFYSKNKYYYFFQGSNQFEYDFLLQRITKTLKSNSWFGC

| IC50 [1] | half-life [2] | Structure (SMILES) | other results |
| --- | --- | --- | --- |
| 0.29 µM | – | O=C(O)CNS(=O)(=O)c1ccc(-c2ccccc2)cc1 | – |
| – | 5.1 h | CC(C)C[C@H](NC(=O)CN(C(=O)[C@H](CC(C)C)NC(=O)[C@@H]1CCCN1C(=O)OCc1ccccc1)S(=O)(=O)c1ccc(-c2ccccc2)cc1)C(=O)N[C@@H](CCC(=O)O)C(=O)N[C@@H](CCC(=O)O)C(=O)N[C@@H](C)C(N)=O | Stability [3]: Stable; Stability [4]: Stable |
| 13 µM | 27 h | CC(C)C[C@H](NC(=O)[C@@H]1CCCN1C(=O)OCc1ccccc1)C(=O)N(CC(=O)O)S(=O)(=O)c1ccc(-c2ccccc2)cc1 | Stability [3]: Stable; Stability [4]: Stable |
| – | 77 h | COc1ccc(S(=O)(=O)N(CC(=O)O)C(=O)[C@H](CC(C)C)NC(=O)[C@@H]2CCCN2C(=O)OCc2ccccc2)cc1 | – |

The next lines start with the compound.

| Structure (SMILES) | IC50 [1] | half-life [2] | other results |
| --- | --- | --- | --- |
| COc1ccc(S(=O)(=O)N(CC(=O)O)C(=O)CNC(=O)[C@H](CC(C)C)NC(=O)[C@@H]2CCCN2C(=O)OCc2ccccc2)cc1 | – | 27 h | – |
| COc1ccc(S(=O)(=O)N(CC(=O)N[C@@H](CC(C)C)C(=O)N[C@@H](CCC(=O)O)C(=O)N[C@@H](CCC(=O)O)C(=O)N[C@@H](C)C(N)=O)C(=O)CNC(=O)[C@@H]2CCCN2C(=O)OCc2ccccc2)cc1 | – | 6.4 h | – |
| COc1ccc(S(=O)(=O)N(CC(=O)N[C@@H](CC(C)C)C(=O)N[C@@H](CCC(=O)O)C(=O)N[C@@H](CCC(=O)O)C(=O)N[C@@H](C)C(N)=O)C(=O)[C@H](CC(C)C)NC(=O)[C@@H]2CCCN2C(=O)OCc2ccccc2)cc1 | – | 28 h | – |
| COc1ccc(S(=O)(=O)NCC(=O)N[C@@H](CC(C)C)C(=O)N[C@@H](CCC(=O)O)C(=O)N[C@@H](CCC(=O)O)C(=O)N[C@@H](C)C(N)=O)cc1 ({Benzenesulfonyl(4-OMe)}-GLEEA-NH2) | – | – | Drug metabolism [5]: Not Active |
| CC(C)C[C@H](NC(=O)CNS(=O)(=O)c1ccc(-c2ccccc2)cc1)C(=O)N[C@@H](CCC(=O)O)C(=O)N[C@@H](CCC(=O)O)C(=O)N[C@@H](C)C(N)=O ({Benzenesulfonyl(4-Ph)}-GLEEA-NH2) | 48 µM | – | Drug metabolism [5]: Not Active |
